{"source": "ChEMBL document CHEMBL5154634", "about": "“A Modular Synthetic Route Involving N-Aryl-2-nitrosoaniline Intermediates Leads to a New Series of 3-Substituted Halogenated Phenazine Antibacterial Agents” (J Med Chem, 2021)", "key": {"[1]": {"assay": "Binding affinity to Fe2+ assessed as compound-Fe2+ complex formation by UV-vis spectroscopy"}, "Staphylococcus aureus [2]": {"system": "Staphylococcus aureus", "assay": "Antibacterial activity against methicillin-resistant Staphylococcus aureus 138 assessed as bacterial growth inhibition", "assay_type": "functional"}, "Staphylococcus aureus [3]": {"system": "Staphylococcus aureus", "assay": "Antibacterial activity against methicillin-resistant Staphylococcus aureus 129 assessed as bacterial growth inhibition", "assay_type": "functional"}, "Staphylococcus aureus [4]": {"system": "Staphylococcus aureus", "assay": "Antibiofilm activity against methicillin-resistant Staphylococcus aureus BAA-1707 biofilms assessed as biofilm killing at MBEC measured by CBD assay", "assay_type": "functional"}, "HeLa": {"system": "HeLa", "assay": "Cytotoxicity against human HeLa cells assessed as reduction in cell viability incubated for 24 hrs by LDH release assay", "assay_type": "toxicity, cell-based", "summary_of_the_method": "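HeLa cells in DMEM with 10% FBS, treated at 70–80% confluence with 25, 50 and 100 μM for 24 h. LDH in supernatant measured by 30 min reaction at room temperature, then stop solution and absorbance at 490 nm. Controls: 2% Triton X-100 (maximum), medium only, DMSO vehicle. Three independent experiments.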"}, "[5]": {"system": "Staphylococcus epidermidis", "assay": "Antibiofilm activity against methicillin-resistant Staphylococcus epidermidis ATCC 35984 biofilms assessed as reduction of viable biofilm cells at 3.13 uM measured by CBD assay", "assay_type": "functional"}, "Staphylococcus aureus [6]": {"system": "Staphylococcus aureus", "assay": "Antibacterial activity against methicillin-resistant Staphylococcus aureus 147 assessed as bacterial growth inhibition", "assay_type": "functional"}, "Staphylococcus aureus [7]": {"system": "Staphylococcus aureus", "assay": "Antibacterial activity against methicillin-resistant Staphylococcus aureus BAA-1707 assessed as bacterial growth inhibition incubated for 16 hrs by broth microdilution susceptibility test", "assay_type": "functional", "summary_of_the_method": "(§1)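 CLSI broth microdilution with 11 twofold dilutions (0.05–50 μM). About 10^5 cells per well from a log-phase culture. DMSO vehicle up to 0.5% v/v. At least three independent experiments.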"}, "Enterococcus faecium [8]": {"system": "Enterococcus faecium", "assay": "Bactericidal activity against methicillin-resistant vancomycin-resistant Enterococcus faecium ATCC 700221 planktonic cells assessed as planktonic eradication incubated for 24 hrs followed by incubation for overnight in fresh medium by Calgary biofilm device assay", "assay_type": "functional", "summary_of_the_method": "(§2)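 Calgary biofilm device. Biofilms grown 24 h at 37 °C in TSB with 0.5% glucose, then challenged 24 h with twofold compound dilutions. 20 μL of challenge medium transferred into fresh TSB with 0.5% glucose and incubated overnight at 37 °C. MBC is the concentration with no visible turbidity. At least three independent experiments.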"}, "Staphylococcus aureus [9]": {"system": "Staphylococcus aureus", "assay": "Antibacterial activity against methicillin-resistant Staphylococcus aureus clinical isolate 2 assessed as bacterial growth inhibition", "assay_type": "functional"}, "Erythrocyte": {"system": "Erythrocyte", "assay": "Hemolytic activity against human RBC at 200 uM measured after 1 hr", "assay_type": "toxicity, cell-based", "summary_of_the_method": "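2% hRBCs exposed to compound at 200 μM final, added from DMSO stock, for 1 h at 37 °C. Supernatant OD read at 405 nm. Hemolysis normalized between DMSO (0%) and Triton X (100%); three independent experiments.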"}, "Enterococcus faecalis [10]": {"system": "Enterococcus faecalis", "assay": "Antibacterial activity against Enterococcus faecalis OG1RF ATCC 47077 assessed as bacterial growth inhibition incubated for 16 hrs by broth microdilution susceptibility test", "assay_type": "functional"}, "[11]": {"system": "Mycobacterium tuberculosis", "assay": "Antibacterial activity against Mycobacterium tuberculosis CDC1551 assessed as bacterial growth inhibition incubated for 5 days by luminescence based analysis", "assay_type": "functional", "conditions": "CDC1551, 120 h, time 5 day", "summary_of_the_method": "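Bioluminescent Mtb-lux CDC1551 reporter grown in Middlebrook 7H9 with 0.05% Tween 80, 10% OADC and kanamycin to OD600 0.4–0.8, then diluted to OD600 0.02. Added to twofold drug dilutions (0.003–200 μM). Incubated 5 days at 37 °C, 5% CO2. Luminescence read against 1% DMSO and 10 μM rifampicin controls to give % growth inhibition. MIC taken from a modified Gompertz fit.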"}, "[12]": {"system": "Staphylococcus epidermidis", "assay": "Bactericidal activity against methicillin-resistant Staphylococcus epidermidis ATCC 35984 planktonic cells assessed as planktonic eradication incubated for 24 hrs followed by incubation for overnight in fresh medium by Calgary biofilm device assay", "assay_type": "functional", "summary_of_the_method": "as §2"}, "Staphylococcus aureus [13]": {"system": "Staphylococcus aureus", "assay": "Antibacterial activity against methicillin-resistant Staphylococcus aureus clinical isolate 1 assessed as bacterial growth inhibition", "assay_type": "functional"}, "[14]": {"system": "Staphylococcus epidermidis", "assay": "Antibacterial activity against methicillin-resistant Staphylococcus epidermidis ATCC 35984 assessed as bacterial growth inhibition incubated for 16 hrs by broth microdilution susceptibility test", "assay_type": "functional", "summary_of_the_method": "as §1"}, "Staphylococcus aureus [15]": {"system": "Staphylococcus aureus", "assay": "Bactericidal activity against methicillin-resistant Staphylococcus aureus BAA-1707 planktonic cells assessed as planktonic eradication incubated for 24 hrs followed by incubation for overnight in fresh medium by Calgary biofilm device assay", "assay_type": "functional", "summary_of_the_method": "as §2"}, "[16]": {"system": "Staphylococcus epidermidis", "assay": "Antibiofilm activity against methicillin-resistant Staphylococcus epidermidis ATCC 35984 biofilms assessed as reduction of viable biofilm cells at MBEC measured by CBD assay", "assay_type": "functional", "summary_of_the_method": "(§3)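 After the Calgary biofilm device assay, treated and untreated pegs were removed, sonicated 30 min in PBS and plated for CFU per peg. Log10 reduction of viable biofilm cells at the MBEC determined by comparison with untreated pegs. At least three independent experiments.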"}, "[17]": {"system": "Staphylococcus epidermidis", "assay": "Antibiofilm activity against methicillin-resistant Staphylococcus epidermidis ATCC 35984 biofilms assessed as biofilm eradication incubated for 24 hrs followed by incubation for 24 hrs in fresh medium by Calgary biofilm device assay", "assay_type": "functional", "summary_of_the_method": "(§4)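 Calgary biofilm device. Mid-log culture diluted 1000-fold in TSB with 0.5% glucose; biofilms grown on pegs 24 h at 37 °C. Pegs washed and challenged with twofold compound dilutions for 24 h at 37 °C, then moved to fresh medium for 24 h. MBEC is the lowest concentration leaving wells non-turbid. At least three independent experiments.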"}, "HepG2": {"system": "HepG2", "assay": "Cytotoxicity against human HepG2 cells assessed as reduction in cell viability […] by Alamar blue assay", "assay_type": "toxicity, cell-based"}, "Staphylococcus aureus [18]": {"system": "Staphylococcus aureus", "assay": "Antibacterial activity against methicillin-resistant Staphylococcus aureus BAA-44 assessed as bacterial growth inhibition incubated for 16 hrs by broth microdilution susceptibility test", "assay_type": "functional", "summary_of_the_method": "(§5)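 CLSI broth microdilution with 11 twofold dilutions (0.05–50 μM). Medium was LB for the staphylococci and BHI for VRE 700221. About 10^5 cells per well from a log-phase culture. […] DMSO vehicle up to 0.5% v/v. At least three independent experiments.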"}, "Enterococcus faecium [19]": {"system": "Enterococcus faecium", "assay": "Antibiofilm activity against methicillin-resistant vancomycin-resistant Enterococcus faecium ATCC 700221 biofilms assessed as biofilm eradication incubated for 24 hrs followed by incubation for 24 hrs in fresh medium by Calgary biofilm device assay", "assay_type": "functional", "summary_of_the_method": "as §4"}, "[20]": {"assay": "Dissociation constant, pKa of the compound at 125 uM by UV-vis spectrophotometric analysis", "assay_type": "physicochemical", "summary_of_the_method": "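Compound at 125 μM final in phosphate buffers (KH₂PO₄/Na₂HPO₄) in 1:1 water/methanol, pH 4.07–9.66; ammonium hydroxide added for pH above 9.80. UV-vis scans 200–800 nm to find λmax of phenol and phenolate forms. Absorbance at each λmax plotted against pH.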"}, "Enterococcus faecium [21]": {"system": "Enterococcus faecium", "assay": "Antibacterial activity against vancomycin-resistant Enterococcus faecium ATCC 700221 assessed as bacterial growth inhibition incubated for 16 hrs by broth microdilution susceptibility test", "assay_type": "functional", "summary_of_the_method": "as §5"}, "Enterococcus faecalis [22]": {"system": "Enterococcus faecalis", "assay": "Bactericidal activity against […] Enterococcus faecalis OG1RF ATCC 47077 planktonic cells assessed as planktonic eradication incubated for 24 hrs followed by incubation for overnight in fresh medium by Calgary biofilm device assay", "assay_type": "functional", "summary_of_the_method": "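Calgary biofilm device in BHI. Biofilms grown 24 h at 37 °C and challenged 24 h with twofold compound dilutions. Challenge medium subcultured 1:10 into fresh BHI overnight at 37 °C. MBC is the concentration with no turbidity. At least three independent experiments.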"}, "J774": {"system": "J774", "assay": "Cytotoxicity against mouse J774 cells assessed as reduction in cell viability […] by Alamar blue assay", "assay_type": "toxicity, cell-based"}, "[23]": {"system": "Staphylococcus epidermidis", "assay": "Antibiofilm activity against methicillin-resistant Staphylococcus epidermidis ATCC 35984 biofilms assessed as biofilm killing at 3.13 uM measured by CBD assay", "assay_type": "functional"}, "Staphylococcus aureus [24]": {"system": "Staphylococcus aureus", "assay": "Antibacterial activity against methicillin-resistant Staphylococcus aureus 156 assessed as bacterial growth inhibition", "assay_type": "functional"}, "Staphylococcus aureus [25]": {"system": "Staphylococcus aureus", "assay": "Antibiofilm activity against methicillin-resistant Staphylococcus aureus BAA-1707 biofilms assessed as reduction of viable biofilm cells at MBEC measured by CBD assay", "assay_type": "functional", "summary_of_the_method": "as §3"}, "[26]": {"system": "Mycobacterium tuberculosis", "assay": "Antibacterial activity against Mycobacterium tuberculosis H37Ra ATCC 25177 assessed as bacterial growth inhibition incubated for 7 days by absorbance based analysis", "assay_type": "functional", "conditions": "H37Ra ATCC 25177, 168 h, time 7 day", "summary_of_the_method": "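H37Ra grown 2 weeks in Middlebrook 7H9, then diluted to OD600 0.01. Compounds added in twofold dilutions, final 0.024–50 μM, with 0.5% DMSO and streptomycin as positive control. Incubated 7 days at 37 °C. MIC is the lowest concentration with no growth, with OD600 recorded. At least three independent experiments.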"}, "Staphylococcus aureus [27]": {"system": "Staphylococcus aureus", "assay": "Antibiofilm activity against methicillin-resistant Staphylococcus aureus BAA-1707 biofilms assessed as biofilm eradication incubated for 24 hrs followed by incubation for 24 hrs in fresh medium by Calgary biofilm device assay", "assay_type": "functional", "summary_of_the_method": "as §4"}}, "note": "The source made the active and inactive calls. No cut-off for these calls is given here."}
{"smiles": "Oc1c(Br)c(Cl)c(Br)c2nc3c(Cl)cc(Cl)cc3nc12", "values": [{"measurement": "Activity", "setting": "[1]", "result": "Active"}, {"measurement": "MIC", "setting": "Staphylococcus aureus [2]", "result": 0.47, "unit": "µM"}, {"measurement": "MIC", "setting": "Staphylococcus aureus [3]", "result": 0.47, "unit": "µM"}, {"measurement": "Activity", "setting": "Staphylococcus aureus [4]", "result": 99.9, "unit": "%"}, {"measurement": "IC50", "setting": "HeLa", "result": "> 100", "unit": "µM"}, {"measurement": "Activity", "setting": "[5]", "result": 5, "unit": "log10CFU"}, {"measurement": "MIC", "setting": "Staphylococcus aureus [6]", "result": 0.47, "unit": "µM"}, {"measurement": "MIC", "setting": "Staphylococcus aureus [7]", "result": 0.59, "unit": "µM"}, {"measurement": "MBC", "setting": "Enterococcus faecium [8]", "result": 0.39, "unit": "µM"}, {"measurement": "MIC", "setting": "Staphylococcus aureus [9]", "result": 0.47, "unit": "µM"}, {"measurement": "Activity", "setting": "Erythrocyte", "result": "<= 1%"}, {"measurement": "MIC", "setting": "Enterococcus faecalis [10]", "result": 0.3, "unit": "µM"}, {"measurement": "MIC", "setting": "[11]", "result": 0.8, "unit": "µM"}, {"measurement": "MBC", "setting": "[12]", "result": 0.59, "unit": "µM"}, {"measurement": "MIC", "setting": "Staphylococcus aureus [13]", "result": 0.47, "unit": "µM"}, {"measurement": "MIC", "setting": "[14]", "result": "≤ 0.05", "unit": "µM"}, {"measurement": "MBC", "setting": "Staphylococcus aureus [15]", "result": 1.56, "unit": "µM"}, {"measurement": "Activity", "setting": "[16]", "result": 3.18, "unit": "log10CFU"}, {"measurement": "MBEC", "setting": "[17]", "result": 0.3, "unit": "µM"}, {"measurement": "IC50", "setting": "HepG2", "result": "> 200", "unit": "µM"}, {"measurement": "MIC", "setting": "Staphylococcus aureus [18]", "result": 0.15, "unit": "µM"}, {"measurement": "MBEC", "setting": "Enterococcus faecium [19]", "result": 0.2, "unit": "µM"}, {"measurement": "pKa at 125 µM", "setting": "[20]", "result": 6.07}, {"measurement": "MIC", "setting": "Enterococcus faecium [21]", "result": 0.08, "unit": "µM"}, {"measurement": "MBC", "setting": "Enterococcus faecalis [22]", "result": 3.13, "unit": "µM"}, {"measurement": "IC50", "setting": "J774", "result": "> 200", "unit": "µM"}, {"measurement": "Activity", "setting": "[23]", "result": 99.999, "unit": "%"}, {"measurement": "MIC", "setting": "Staphylococcus aureus [24]", "result": 0.47, "unit": "µM"}, {"measurement": "Activity", "setting": "Staphylococcus aureus [25]", "result": 3.03, "unit": "log10CFU"}, {"measurement": "MIC", "setting": "[26]", "result": 6.25, "unit": "µM"}, {"measurement": "MBEC", "setting": "Staphylococcus aureus [27]", "result": 3.13, "unit": "µM"}]}
